The nature of data set [1]: Toxicity in BALB/c nude mouse xenografted with human BxPC-3 cells assessed as tissue fibrosis in spleen at 5 to 15 mg/kg, ip qd for 21 days by H and E staining based analysis. As to conditions: in vivo, 504 h. On the technique in general: Xenograft models place foreign cells or tissue in a host animal.
Data set [2] deals with BxPC-3. Kind of data set: Antitumor activity aginst human BxPC-3 cells xenografted in BALB/c nude mouse assessed as decrease in tumor volume at 15 mg/kg, ip qd for 21 days relative to control. More on the design: scale not given: the % may be the effect or the level left. As to conditions: time 21 day.
Data set [3] relates to BXPC-3. Kind of data set: Induction of apoptosis in human BXPC-3 cells assessed as necrotic cells at 10 uM incubated for 48 hrs by Annexin V-FITC/PI staining based flow cytometry (reference value: 0.71 %). Format: functional. A general note: In flow cytometry, cells or beads pass a laser one at a time.
The subject of data set [4] is PANC-1. Kind of data set: Induction of apoptosis in human PANC-1 cells assessed as necrotic cells at 2.5 uM incubated for 48 hrs by Annexin V-FITC/PI staining based flow cytometry (reference value: 2.24 %). Format: functional.
In data set [5] the test system is PANC-1. Kind of data set: Induction of apoptosis in human PANC-1 cells assessed as late apoptotic cells at 8 uM incubated for 48 hrs by Annexin V-FITC/PI staining based flow cytometry (reference value: 2.74 %). Format: functional.
Data set [6] relates to BXPC-3. Kind of data set: Induction of apoptosis in human BXPC-3 cells assessed as necrotic cells at 8 uM incubated for 48 hrs by Annexin V-FITC/PI staining based flow cytometry (reference value: 0.71 %). Format: functional.
Data set [7] can be described thus: Toxicity in BALB/c nude mouse xenografted with human BxPC-3 cells assessed as cellular edema in liver at 5 to 15 mg/kg, ip qd for 21 days by H and E staining based analysis. As to conditions: in vivo, 504 h.
Data set [8] relates to BxPC-3. Kind of data set: Antitumor activity aginst human BxPC-3 cells xenografted in BALB/c nude mouse assessed as decrease in tumor volume at 5 mg/kg, ip qd for 21 days relative to control. More on the design: scale not given: the % may be the effect or the level left. As to conditions: time 21 day.
Data set [9] can be described thus: Toxicity in BALB/c nude mouse xenografted with human BxPC-3 cells assessed as necrosis in spleen at 5 to 15 mg/kg, ip qd for 21 days by H and E staining based analysis. As to conditions: in vivo, 504 h.
The test system of data set [10] is PANC-1. Kind of data set: Induction of apoptosis in human PANC-1 cells assessed as late apoptotic cells at 5 uM incubated for 48 hrs by Annexin V-FITC/PI staining based flow cytometry (reference value: 2.74 %). Format: functional.
Data set [11] has as its system PANC-1. Kind of data set: Induction of cell cycle arrest in human PANC-1 cells assessed as accumulation at S phase at 10 uM incubated for 48 hrs by PI/RNase staining based flow cytometry (reference value: 7.58 %). Format: functional.
Data set [12] relates to PANC-1. Kind of data set: Inhibition of Hh signaling pathway in human PANC-1 cells assessed as reduction in Gli1 mRNA level incubated for 48 hrs by qRT-PCR analysis. The format is cell-based. As to conditions: dose 2.5-10 µM. An outline of the steps:
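Total RNA was extracted by column kit after 48 h treatment and checked spectrophotometrically. Gli1 and Ptch1 transcripts were quantified by real-time RT-qPCR with GAPDH as internal control. Results are fold change relative to the untreated group; three separate experiments.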
A general note: Quantitative PCR measures a nucleic acid by following its amplification.

A short description of data set [13]: Toxicity in BALB/c nude mouse xenografted with human BxPC-3 cells assessed as inflammatory infiltration in spleen at 5 to 15 mg/kg, ip qd for 21 days by H and E staining based analysis. Particulars: in vivo, 504 h.

For the molecule `CN(C)Cc1ccc(NC(=O)c2ccc(Nc3nccc(-c4cccnc4)n3)cc2)cc1`, the Activity entry was “Non-toxic” in data set [1]; 82% in data set [2]; 2.32% in data set [3]; 2.19% in data set [4]; 8.97% in data set [5]; 2.47% in [6]. Besides, the Activity entry in [7] is “Non-toxic”; in data set [8] it was 73%; in [9], “Non-toxic”; in data set [10], 7.03%; in data set [11] it was 10.5%; in [13], “Non-toxic”. The inhibition entry in [12] was “Dose-dependent-effect”.

For the origin of these results see ChEMBL document CHEMBL6092204, “Synthesis of pyridyl pyrimidine hedgehog signaling pathway inhibitors and their antitumor activity in human pancreatic cancer” (Eur J Med Chem, 2024).
